In paper PMC8942377 (Science Advances, 2022):
Where no end group is shown, it is not given here.

Tests used:
mice = experiment: Tail flick test; assay type: in vivo, mouse; conditions: intrathecal, 1 mg/kg, positive control
Summary of the method: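 Mice lightly sedated with 2% isoflurane, then given one intrathecal lumbar-puncture injection (5 μl) of saline, morphine 1 mg/kg, or test compound 0.025–0.75 mg/kg. Distal two-thirds of tail dipped in 52°C water; latency to withdrawal timed by chronometer. Result taken as mean tail flick latency.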

[1] = following intravenous infusion; cited from earlier work
SST1–5 = conditions: cited from earlier work

Molecule: CN1CC[C@]23c4c5ccc(O)c4O[C@H]2[C@@H](O)C=C[C@H]3[C@H]1C5 [Morphine]
- tail flick antinociception (mice): robust antinociception

Molecule: octreotide
- in vivo half-life [1]: 1.5 h
- SS receptor subtype selectivity (SST1–5): preferentially activated SST2 over SST3 and SST5 and displayed little to no activity on SST1 or SST4

Molecule: urotensin-II (ETPDCFWKYCV; ends and bridges not checked; cysteine pairing not given here; UniProt O95399 114-124, looked up) [UII]
- activity at SST1–5 (SST1–5): low activity
